Experimental data: ChEMBL document CHEMBL4376826 (J Med Chem, 2020); call rule not given here
pIC50: −log10 of the molar value. In brackets after ≈: the same amount, converted by molar mass.

Assays:
[1] = Drug level in beta-naphthoflavone/phenobarbital-induced rat liver S9 fraction treated with 100 ug/ml Ezutromid-1 assessed as compound formation in presence of NADPH measured after 4 hrs by UV-Vis spectroscopy; format: ADME, subcellular; conditions: s9, 4 h
[2] = Retention time in beta-naphthoflavone/phenobarbital-induced rat liver S9 fraction at 100 ug/ml in presence of NADPH measured after 4 hrs by UV-Vis spectroscopy; format: ADME, subcellular; conditions: s9, 4 h
[3] = Retention time in beta-naphthoflavone/phenobarbital-induced rat liver S9 fraction at 100 ug/ml in presence of NADPH by LC-MS/MS analysis; format: ADME, subcellular
[4] = Retention time in human plasma by LC-MS/MS analysis; format: ADME, cell-free
[5] = Lipophilicity, logD of the compound at pH 7.4; format: physicochemical; conditions: buffer
[6] = Kinetic aqueous solubility of the compound; format: physicochemical; conditions: buffer; read-out: Kinetic_solubility
[7] = Permeability at pH 7.4 by PAMPA; format: ADME; conditions: read-out: permeability
[8] = Protein binding in mouse plasma assessed as bound fraction; format: ADME, cell-free
Summary of the method: (§1)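 Binding measured in 100% plasma; reported as fraction bound.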

[9] = Protein binding in human plasma assessed as bound fraction; format: ADME, cell-free; conditions: read-out: PPB (converted); summary of the method: as §1
[10] = Half life in mouse liver S9 fraction; format: ADME, subcellular
Summary of the method: (§2)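 Metabolic stability of the dihydrodiols measured in vitro with mouse and human liver S9 fractions and with mouse and human hepatocytes; half-life from substrate depletion.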

[11] = Half life in mouse hepatocytes; format: ADME, cell-based, Hepatocyte; summary of the method: as §2
[12] = biological target: UDP-glucuronosyltransferase 1A4 (Homo sapiens, UniProt P22310); test: Drug metabolism assessed as human UGT1A4-mediated metabolism by measuring intrinsic clearance; format: ADME; conditions: recombinant enzyme
Chain of UDP-glucuronosyltransferase 1A4 (P22310 whole entry): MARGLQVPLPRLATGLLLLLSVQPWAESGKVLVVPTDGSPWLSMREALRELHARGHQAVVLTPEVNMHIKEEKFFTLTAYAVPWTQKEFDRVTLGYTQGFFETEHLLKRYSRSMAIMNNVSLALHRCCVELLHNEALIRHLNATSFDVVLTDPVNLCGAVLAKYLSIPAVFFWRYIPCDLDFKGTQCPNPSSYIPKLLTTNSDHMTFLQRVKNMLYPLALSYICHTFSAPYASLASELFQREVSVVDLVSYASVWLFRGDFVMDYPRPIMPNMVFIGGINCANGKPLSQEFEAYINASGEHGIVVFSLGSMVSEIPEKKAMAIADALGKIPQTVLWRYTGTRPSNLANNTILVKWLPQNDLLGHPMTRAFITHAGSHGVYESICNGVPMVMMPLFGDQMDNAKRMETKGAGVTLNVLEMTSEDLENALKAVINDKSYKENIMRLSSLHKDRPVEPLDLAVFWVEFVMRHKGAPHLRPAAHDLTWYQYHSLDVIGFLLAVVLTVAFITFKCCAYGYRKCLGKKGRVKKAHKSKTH

[13] = Half life in human liver S9 fraction; format: ADME, subcellular; summary of the method: as §2
[14] = Half life in human hepatocytes; format: ADME, cell-based, Hepatocyte; summary of the method: as §2
[15] = Intrinsic clearance in mouse liver S9 fraction; format: ADME, subcellular; conditions: read-out: CLH
[16] = Intrinsic clearance in mouse hepatocytes; format: ADME, cell-based, Hepatocyte
[17] = Intrinsic clearance in human liver S9 fraction; format: ADME, subcellular; conditions: read-out: CLH
[18] = Intrinsic clearance in human hepatocytes; format: ADME, cell-based, Hepatocyte
[19] = system: UDP-glucuronosyltransferases (UGTs); test: Drug metabolism assessed as human UGT-mediated metabolism by measuring intrinsic clearance; format: ADME, protein assay
[20] = biological target: UGT1A9 (Homo sapiens, UniProt O60656); test: Inhibition of human UGT1A9 assessed as residual enzyme activity at 10 uM relative to control; format: ADME; conditions: read-out: Activity
Chain of UGT1A9 (O60656 whole entry): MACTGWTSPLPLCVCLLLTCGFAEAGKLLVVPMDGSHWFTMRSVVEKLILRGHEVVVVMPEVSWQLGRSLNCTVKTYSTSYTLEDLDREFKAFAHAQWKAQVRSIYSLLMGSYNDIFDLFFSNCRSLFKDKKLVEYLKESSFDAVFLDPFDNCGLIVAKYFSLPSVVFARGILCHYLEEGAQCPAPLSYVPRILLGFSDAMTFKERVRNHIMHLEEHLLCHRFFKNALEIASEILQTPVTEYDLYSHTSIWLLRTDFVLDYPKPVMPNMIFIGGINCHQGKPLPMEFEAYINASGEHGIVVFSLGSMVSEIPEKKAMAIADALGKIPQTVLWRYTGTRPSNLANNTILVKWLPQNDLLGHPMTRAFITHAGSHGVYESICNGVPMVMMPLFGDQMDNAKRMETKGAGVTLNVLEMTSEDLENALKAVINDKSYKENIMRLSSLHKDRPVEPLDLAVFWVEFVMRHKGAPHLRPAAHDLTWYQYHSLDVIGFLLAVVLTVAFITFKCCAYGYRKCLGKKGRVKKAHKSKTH

[21] = biological target: UGT1A3 (Homo sapiens, UniProt P35503); test: Inhibition of human UGT1A3 assessed as residual enzyme activity at 10 uM relative to control; format: ADME; conditions: read-out: Activity
Chain of UGT1A3 (P35503 whole entry): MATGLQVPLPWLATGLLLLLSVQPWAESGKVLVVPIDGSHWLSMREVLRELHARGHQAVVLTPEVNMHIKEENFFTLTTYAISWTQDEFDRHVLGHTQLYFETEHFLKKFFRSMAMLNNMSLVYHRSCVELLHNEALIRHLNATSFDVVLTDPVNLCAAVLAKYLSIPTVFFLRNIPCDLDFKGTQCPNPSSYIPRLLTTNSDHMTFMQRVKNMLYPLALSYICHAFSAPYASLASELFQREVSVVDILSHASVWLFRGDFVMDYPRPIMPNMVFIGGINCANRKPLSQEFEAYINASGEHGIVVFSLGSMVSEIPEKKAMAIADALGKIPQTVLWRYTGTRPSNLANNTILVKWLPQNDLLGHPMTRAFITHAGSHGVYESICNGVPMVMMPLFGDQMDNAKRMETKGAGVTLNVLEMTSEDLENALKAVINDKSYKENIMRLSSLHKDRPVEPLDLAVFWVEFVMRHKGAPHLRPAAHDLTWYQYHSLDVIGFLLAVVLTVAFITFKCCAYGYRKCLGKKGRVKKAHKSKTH

[22] = biological target: Broad substrate specificity ATP-binding cassette transporter ABCG2 (Homo sapiens, UniProt Q9UNQ0); test: Inhibition of BCRP (unknown origin); format: ADME
Chain of Broad substrate specificity ATP-binding cassette transporter ABCG2 (Q9UNQ0 whole entry): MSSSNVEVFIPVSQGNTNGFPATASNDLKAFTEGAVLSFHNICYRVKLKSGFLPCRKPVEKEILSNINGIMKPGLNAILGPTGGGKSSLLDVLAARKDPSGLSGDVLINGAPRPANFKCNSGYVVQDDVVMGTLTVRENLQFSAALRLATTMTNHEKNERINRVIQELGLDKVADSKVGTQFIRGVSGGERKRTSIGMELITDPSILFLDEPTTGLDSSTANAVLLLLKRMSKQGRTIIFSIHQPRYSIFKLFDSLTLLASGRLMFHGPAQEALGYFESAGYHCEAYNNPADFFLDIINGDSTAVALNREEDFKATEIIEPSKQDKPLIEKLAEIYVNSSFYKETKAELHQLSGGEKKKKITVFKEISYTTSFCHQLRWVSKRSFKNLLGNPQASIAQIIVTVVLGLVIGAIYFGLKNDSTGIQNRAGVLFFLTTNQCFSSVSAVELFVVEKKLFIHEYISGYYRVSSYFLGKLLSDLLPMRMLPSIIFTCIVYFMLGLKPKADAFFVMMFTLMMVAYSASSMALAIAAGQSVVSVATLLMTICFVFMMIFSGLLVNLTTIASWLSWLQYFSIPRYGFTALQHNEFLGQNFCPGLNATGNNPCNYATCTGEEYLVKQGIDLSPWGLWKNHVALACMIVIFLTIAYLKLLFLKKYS

[23] = biological target: Solute carrier organic anion transporter family member 1B1 (Homo sapiens, UniProt Q9Y6L6); test: Inhibition of OATP1B1 (unknown origin); format: ADME
Chain of Solute carrier organic anion transporter family member 1B1 (Q9Y6L6 whole entry): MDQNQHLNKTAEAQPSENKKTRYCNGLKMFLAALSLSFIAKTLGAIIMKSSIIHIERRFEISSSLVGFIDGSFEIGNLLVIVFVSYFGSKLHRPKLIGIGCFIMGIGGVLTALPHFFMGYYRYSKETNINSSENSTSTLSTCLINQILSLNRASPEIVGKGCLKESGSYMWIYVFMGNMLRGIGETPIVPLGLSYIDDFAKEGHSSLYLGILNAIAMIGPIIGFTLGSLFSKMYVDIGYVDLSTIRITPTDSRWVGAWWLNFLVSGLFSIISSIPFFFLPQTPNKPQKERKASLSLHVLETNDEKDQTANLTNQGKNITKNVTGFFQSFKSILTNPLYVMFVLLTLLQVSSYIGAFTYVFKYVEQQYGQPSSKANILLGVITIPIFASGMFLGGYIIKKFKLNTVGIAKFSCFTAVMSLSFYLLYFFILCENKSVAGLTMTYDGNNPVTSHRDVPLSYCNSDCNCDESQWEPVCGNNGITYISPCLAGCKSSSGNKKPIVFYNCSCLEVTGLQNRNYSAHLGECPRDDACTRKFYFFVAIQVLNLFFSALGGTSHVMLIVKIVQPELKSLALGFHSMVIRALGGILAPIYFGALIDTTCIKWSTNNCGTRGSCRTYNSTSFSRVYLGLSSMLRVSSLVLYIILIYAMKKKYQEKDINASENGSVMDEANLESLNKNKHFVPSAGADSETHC

[24] = biological target: Solute carrier organic anion transporter family member 1B3 (Homo sapiens, UniProt Q9NPD5); test: Inhibition of OATP1B3 (unknown origin); format: ADME
Chain of Solute carrier organic anion transporter family member 1B3 (Q9NPD5 whole entry): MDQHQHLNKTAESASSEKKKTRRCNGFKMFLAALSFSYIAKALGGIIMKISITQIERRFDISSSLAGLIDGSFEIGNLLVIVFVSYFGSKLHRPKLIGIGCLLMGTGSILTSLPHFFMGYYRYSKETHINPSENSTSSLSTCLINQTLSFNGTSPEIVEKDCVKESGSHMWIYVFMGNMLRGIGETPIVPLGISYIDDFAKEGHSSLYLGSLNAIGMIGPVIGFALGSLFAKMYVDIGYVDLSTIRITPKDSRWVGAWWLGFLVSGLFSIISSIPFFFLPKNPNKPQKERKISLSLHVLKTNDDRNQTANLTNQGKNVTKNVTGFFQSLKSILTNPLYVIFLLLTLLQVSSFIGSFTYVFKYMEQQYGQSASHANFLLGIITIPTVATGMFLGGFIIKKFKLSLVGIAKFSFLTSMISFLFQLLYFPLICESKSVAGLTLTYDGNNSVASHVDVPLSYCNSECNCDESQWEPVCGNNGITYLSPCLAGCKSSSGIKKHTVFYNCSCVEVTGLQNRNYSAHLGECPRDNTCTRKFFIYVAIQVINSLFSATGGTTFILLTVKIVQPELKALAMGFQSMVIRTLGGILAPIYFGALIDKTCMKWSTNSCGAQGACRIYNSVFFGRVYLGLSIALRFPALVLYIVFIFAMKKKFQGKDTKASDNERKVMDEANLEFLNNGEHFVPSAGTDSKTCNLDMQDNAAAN

[25] = biological target: Multidrug and toxin extrusion protein 1 (Homo sapiens, UniProt Q96FL8); test: Inhibition of MATE1 (unknown origin); format: ADME
Chain of Multidrug and toxin extrusion protein 1 (Q96FL8 whole entry): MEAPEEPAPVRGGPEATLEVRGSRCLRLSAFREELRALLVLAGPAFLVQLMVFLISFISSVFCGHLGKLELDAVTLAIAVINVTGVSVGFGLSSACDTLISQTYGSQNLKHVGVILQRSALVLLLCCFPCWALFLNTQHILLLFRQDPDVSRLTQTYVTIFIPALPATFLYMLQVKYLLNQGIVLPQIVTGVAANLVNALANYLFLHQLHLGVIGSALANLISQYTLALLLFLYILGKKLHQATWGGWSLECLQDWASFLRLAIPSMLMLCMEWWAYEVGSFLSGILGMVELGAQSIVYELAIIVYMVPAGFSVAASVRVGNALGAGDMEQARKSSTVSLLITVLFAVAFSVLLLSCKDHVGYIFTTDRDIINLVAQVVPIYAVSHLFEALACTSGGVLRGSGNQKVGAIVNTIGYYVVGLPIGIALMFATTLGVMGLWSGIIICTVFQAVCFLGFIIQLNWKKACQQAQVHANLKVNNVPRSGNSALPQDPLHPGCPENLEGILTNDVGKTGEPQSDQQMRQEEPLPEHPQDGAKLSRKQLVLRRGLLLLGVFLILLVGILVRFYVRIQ

[26] = biological target: T1, Amine oxidase [flavin-containing] B (Homo sapiens, UniProt P27338); test: Inhibition of monoamino oxidase B (unknown origin) at 10 uM
T1 sequence (P27338 whole entry): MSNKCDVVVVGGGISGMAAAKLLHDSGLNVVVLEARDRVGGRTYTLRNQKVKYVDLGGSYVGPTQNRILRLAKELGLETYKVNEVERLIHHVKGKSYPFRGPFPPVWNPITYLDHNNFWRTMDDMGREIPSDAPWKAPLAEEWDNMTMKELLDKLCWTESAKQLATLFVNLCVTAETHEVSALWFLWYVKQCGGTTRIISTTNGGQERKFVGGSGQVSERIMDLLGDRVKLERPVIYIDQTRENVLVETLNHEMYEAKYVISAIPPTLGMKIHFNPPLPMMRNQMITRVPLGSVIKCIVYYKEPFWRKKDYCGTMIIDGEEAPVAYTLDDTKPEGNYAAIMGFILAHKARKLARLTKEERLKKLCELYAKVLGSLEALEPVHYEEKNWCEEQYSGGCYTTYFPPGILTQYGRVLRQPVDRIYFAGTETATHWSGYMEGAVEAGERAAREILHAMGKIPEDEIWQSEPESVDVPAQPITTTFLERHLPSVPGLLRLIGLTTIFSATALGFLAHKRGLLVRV

[27] = Inhibition of adenosine transporter (unknown origin) at 10 uM; format: ADME; conditions: human
[28] = biological target: T1, Amine oxidase [flavin-containing] B; test: Inhibition of monoamino oxidase B (unknown origin)
[29] = Inhibition of adenosine transporter (unknown origin); format: ADME, Homo sapiens

Drug uptake [1]: Metabolite_Detected
Retention time [2]: 26.7 min
Retention_time [3]: 8.2 min
Retention_time [4]: 8.1 min
logD [5]: 2.04
solubility kinetic [6]: 96 µM (≈ 35.7 µg/mL)
Papp [7]: 33.3 ×10⁻⁶ cm/s
PPB [8]: Not Active
fraction unbound [9]: 0.363
half-life [10]: 39 min
half-life [11]: 7 min
CL [12]: < 2.9 µL/min/pmol
half-life [13]: > 138 min
half-life [14]: 85 min
microsomal CLint [15]: 35 µL/min/mg
CLH [16]: 98 µL/min/mg
microsomal CLint [17]: < 10 µL/min/mg
CLH [18]: 8 µL/min/mg
CL [19]: < 5.8 µL/min/pmol
activity at 10 µM [20]: 12%
activity at 10 µM [21]: 62%
inhibition (INH) [22]: Active
inhibition (INH) [23]: Active
inhibition (INH) [24]: Active
inhibition (INH) [26]: Active
inhibition (INH) [27]: Active
pIC50 [28]: 5.40
pIC50 [29]: 5.41
Compound: CCS(=O)(=O)c1ccc2oc(-c3ccc4c(c3)C=C[C@H](O)[C@H]4O)nc2c1
pIC50 [25]: 5.00
